We go through three compounds from ChEMBL document CHEMBL1135888, “Synthesis of new covalently bound kappa-carrageenan-AZT conjugates with improved anti-HIV activities” (J Med Chem, 2002).

Where “and” joins values, the source holds several entries; their conditions need not be identical. Equal entries are not always repeated. A value given as a limit tells only on which side of the number the result lay.

Data set [1] deals with MT4. Briefly: Concentration required to cause 50% death of uninfected MT-4 cells (expressed in AZT equivalent). It is filed as functional, Homo sapiens. In short, it runs like this:
(§1)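 Uninfected MT-4 cells were exposed to compound. Growth was followed and viability measured by trypan blue exclusion, or as viability of mock-infected cells on day 5. CC50 is the concentration giving 50% cell death.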

In data set [2] the test system is MT4. As to the kind of experiment: Concentration required to inhibit the cytopathicity of HIV-1 strain BRU by 50% in MT-4 cells (expressed in AZT equivalent). It is filed as functional, cell-based. To be noted: Homo sapiens. In short, it runs like this:
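MT-4 cells (3 × 10⁵), cultured in RPMI/10% FCS, were pretreated with compound for 1 h at 37 °C. Cells were then infected with HIV-1 BRU (MOI 0.1 CCID/cell) for 1 h, washed three times and cultured 7 days with or without compound, with medium renewed on day 3. Cytopathicity was scored microscopically, in duplicate. Final DMSO was <2%, with DMSO-matched standard assays.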
(In general: Cytopathic effects are the visible damage that an infection or toxin causes in cultured cells.)

Data set [3] relates to MT4. Briefly: Concentration required to inhibit the cytopathicity of HIV-1 strain IIIB by 50% in MT-4 cells (expressed in AZT equivalent). The class given is functional, cell-based. Particulars: Homo sapiens. The method, boiled down:
(§2)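 MT-4 cells in RPMI 1640 with 10% heat-inactivated FCS, 2 mM L-glutamine, 0.1% bicarbonate and 20 µg/mL gentamicin were infected with HIV-1 IIIB before compound was added. Inhibition of virus-induced cytopathicity was read 5 days after infection.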

The species named for the next data set is Homo sapiens. Briefly: % Nucleoside derivatives released after 48 hr of hydrolysis at pH 7.2. The class given is functional. The method, boiled down: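 Incubation at 37 °C for 48 h in normal human serum (pH 7.2). Aliquots were quenched in ice-cold methanol and centrifuged, and supernatants were filtered. HPLC used a 20–100% solvent B gradient over 20 min with detection at 267 nm. Percent of AZT and succinate-AZT released was calculated from peak areas.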

Data set [4] relates to MT4. As to the kind of experiment: Concentration required to cause 50% death of uninfected MT-4 cells (expressed in k-carrageenan equivalent). It is filed as functional, Homo sapiens. The method, boiled down: as §1
Data set [5] has as its system MT4. As to the kind of experiment: Concentration required to inhibit the cytopathicity of HIV-1 strain IIIB by 50% in MT-4 cells (expressed in k-carrageenan equivalent). The class given is functional, cell-based. To be noted: Homo sapiens. In short, it runs like this:
as §2

A short description of data set [6]: half life required for 50% hydrolysis of compound to AZT upon incubation in NHS. It is filed as ADME, organism-based. To be noted: human, NHS (human serum). The method, boiled down: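 Incubation at 37 °C in normal human serum. Samples were quenched with ice-cold methanol, centrifuged and filtered, then run on HPLC at 267 nm. t1/2 is the time to 50% hydrolysis to AZT.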

Usually CC50 stands for the concentration giving 50% cytotoxicity. In general, EC50 refers to the concentration at which the effect is half-maximal. For `Cc1cn([C@H]2C[C@H](N=[N+]=[N-])[C@@H](CO)O2)c(=O)[nH]c1=O` [ZIDOVUDINE], in the data set on MT4 [1], the CC50 was > 100000 nM and 42000 nM. Also, the EC50 in the data set with MT4 [2] was 25 nM.
In the case of `CO[C@H]1O[C@@H]2CO[C@@H]([C@H]1O)[C@H]2O[C@@H]1O[C@H](CO)[C@H](OS(=O)(=O)[O-])[C@H](O[C@H]2O[C@@H]3CO[C@@H]([C@H]2O)[C@H]3O[C@@H]2O[C@H](COC(=O)CCC(=O)OC[C@H]3O[C@@H](n4cc(C)c(=O)[nH]c4=O)C[C@@H]3N=[N+]=[N-])[C@H](OS(=O)(=O)[O-])[C@H](O[C@H]3O[C@@H]4CO[C@@H]([C@H]3O)[C@H]4O[C@@H]3O[C@H](CO)[C@H](OS(=O)(=O)[O-])[C@@H](O[C@H]4O[C@@H]5CO[C@@H]([C@H]4O)[C@H]5O[C@@H]4O[C@H](CO)[C@H](OS(=O)(=O)[O-])[C@H](O[C@H]5O[C@@H]6CO[C@@H]([C@H]5O)[C@H]6O[C@@H]5O[C@H](COC(=O)CCC(=O)OC[C@H]6O[C@@H](n7cc(C)c(=O)[nH]c7=O)C[C@@H]6N=[N+]=[N-])[C@H](OS(=O)(=O)[O-])[C@H](O[C@H]6O[C@@H]7CO[C@@H]([C@H]6O)[C@H]7O[C@@H]6O[C@H](CO)[C@H](OS(=O)(=O)[O-])[C@@H](O[C@H]7O[C@@H]8CO[C@@H]([C@H]7O)[C@H]8O[C@@H]7O[C@H](CO)[C@H](OS(=O)(=O)[O-])[C@H](O[C@H]8O[C@@H]9CO[C@@H]([C@H]8O)[C@H]9O[C@@H]8O[C@H](COC(=O)CCC(=O)OC[C@H]9O[C@@H](n%10cc(C)c(=O)[nH]c%10=O)C[C@@H]9N=[N+]=[N-])[C@H](OS(=O)(=O)[O-])[C@H](O[C@H]9O[C@@H]%10CO[C@@H]([C@H]9O)[C@H]%10O[C@@H]9O[C@H](CO)[C@H](OS(=O)(=O)[O-])[C@H](C)[C@H]9O)[C@H]8O)[C@H]7O)[C@H]6O)[C@H]5O)[C@H]4O)[C@H]3O)[C@H]2O)[C@H]1O.[Na+].[Na+].[Na+].[Na+].[Na+].[Na+].[Na+].[Na+].[Na+]`, the EC50 was found to be 109 nM in the data set with MT4 [3] and 1.6 µg/mL in the data set with MT4 [5]. For the same compound, the Release in the data set listed under Homo sapiens amounted to 39%. Further, the CC50 is 300 µg/mL in the data set with MT4 [4] and 300 µg/mL in the data set on MT4 [4] (Homo sapiens, MT4, read-out: CC50).
As usually defined, the half-life is the time needed for the level to fall by half in the phase considered. Regarding `Cc1cn([C@H]2C[C@H](N=[N+]=[N-])[C@@H](COC(=O)CCC(=O)O)O2)c(=O)[nH]c1=O`, in the data set with MT4 [1], the CC50 is > 50000 nM and 130000 nM. Also, the EC50 in the data set on MT4 [3] amounted to 65 nM; with MT4 [2], 15 nM. In data set [6], this compound showed a half-life of 25 h. Further, the Release in the data set listed under Homo sapiens is 100%.
